# Screens deposited in PubChem by Broad Institute.
# An excerpt weighted towards active compounds, which were near 2.6% of everything screened.
# miR-122 sensor – miR-122 Renilla sensor signal increase in Huh7, primary screen, miR-122 inhibitor project, cell-based, single point, plate reader; hit rate 0.3% among 340,000; Huh7 miR-122 Renilla luciferase sensor, 48 h; neutral wells = 0, positive control = 100; activation (reporter increase), % at 12.5 µM; AID 602342, 2012;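 active means mean replicate activation score at least 90 and every replicate individually at or above 90; inconclusive means only one of the two criteria met; inactive means neither criterion met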;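 further: higher luciferase means less miR-122 activity so hits act as miR-122 inhibitors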
# ERAP1 inh – human ERAP1 aminopeptidase inhibitors, primary screen, biochemical, single point, plate reader; Endoplasmic reticulum aminopeptidase 1 (Homo sapiens), Q9NZ08; recombinant ERAP1, Leu-AMC fluorescence, 60 min; inhibition, % at 10.7 µM; hit rate 0.15% among 340,000;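 active means mean replicate inhibition of at least 30%, or all replicates individually reaching that 30% level; inactive means mean below 30% and not every replicate reaching it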;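 further: 0% = neutral control wells and 100% = L-leucinethiol positive control wells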
# Target sequence (Q9NZ08 whole entry, looked up): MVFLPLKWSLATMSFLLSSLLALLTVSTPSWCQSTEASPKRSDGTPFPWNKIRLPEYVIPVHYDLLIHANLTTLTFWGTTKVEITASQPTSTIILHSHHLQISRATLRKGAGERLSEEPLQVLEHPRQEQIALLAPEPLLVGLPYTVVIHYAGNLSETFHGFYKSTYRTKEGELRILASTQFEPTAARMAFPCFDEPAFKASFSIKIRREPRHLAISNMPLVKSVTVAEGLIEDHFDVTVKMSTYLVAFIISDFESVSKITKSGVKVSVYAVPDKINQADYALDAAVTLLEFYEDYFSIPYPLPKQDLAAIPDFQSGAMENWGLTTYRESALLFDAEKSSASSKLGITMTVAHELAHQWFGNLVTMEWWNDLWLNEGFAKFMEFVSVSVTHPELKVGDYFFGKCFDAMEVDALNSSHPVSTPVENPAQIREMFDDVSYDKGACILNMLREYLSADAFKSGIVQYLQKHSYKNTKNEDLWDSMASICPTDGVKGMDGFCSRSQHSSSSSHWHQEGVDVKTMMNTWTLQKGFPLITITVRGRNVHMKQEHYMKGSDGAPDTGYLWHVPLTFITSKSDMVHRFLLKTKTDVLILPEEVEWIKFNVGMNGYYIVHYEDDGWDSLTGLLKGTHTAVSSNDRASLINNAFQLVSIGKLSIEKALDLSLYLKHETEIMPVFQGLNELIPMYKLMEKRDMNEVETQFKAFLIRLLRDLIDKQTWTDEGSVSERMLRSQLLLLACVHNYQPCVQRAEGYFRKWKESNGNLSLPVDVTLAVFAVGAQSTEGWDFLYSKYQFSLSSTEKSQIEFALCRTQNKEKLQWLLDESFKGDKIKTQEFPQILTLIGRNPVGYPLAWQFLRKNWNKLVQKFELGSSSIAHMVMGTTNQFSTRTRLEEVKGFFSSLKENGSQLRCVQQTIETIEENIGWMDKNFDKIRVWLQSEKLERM
# INS-1E GSIS act – GLuc luminescence reporter in INS-1E cells, primary screen for activators of glucose-dependent secretion of insulin; INS-1E GLuc reporter insulin secretion, 2-3 h; activation, % at 16.6 µM; hit rate 0.61% among 370,000; AID 743287, 2014;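 active means lowest replicate activation of at least 40%, so every replicate reaches that level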;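 further: 0% = median of neutral control wells and 100% = median of IBMX positive control wells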
# E-selectin induc – E-selectin induction in HUVECs, primary screen, imaging, HUVEC, immunofluorescence imaging, single point | P16581 | normalized: neutral wells 0, TNF-alpha wells 100 | activation, % at 7.58 µM | hit rate 0.37% among 260,000 | AID 686992, 2013;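 active means mean E-selectin-positive cell signal at least 10% of the positive control, reached in at least 60% of replicates, without over 20% cell loss; inconclusive means no rule given, readout overlaps actives, possibly toxicity-flagged; inactive means the rest, including those meeting only one limit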
#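 Read-out basis: % PE-positive cells; Test system: HUVEC primary endothelial cells; Technique: immunofluorescence imaging; Dosing: single-point compound dose.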
# CFTR F508del cor – F508del CFTR correction, initial screen, CFBE line, single point; CFBE cells, YFP halide quenching; stimulated with forskolin plus potentiator P3; % fluorescence drop versus neutral controls; AID 720511, 2013; hit rate 0.36% among 350,000; activity (quench increase), % at 7.58 µM;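 active means mean added fluorescence quench of at least 8% versus neutral control, with both replicates also reaching 8%; inconclusive means only one of the mean or replicate conditions met; inactive means mean below 8% and not both replicates reaching 8%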;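 further: cells transiently co-express mutant CFTR-F508del with the halide-sensitive YFP; corrector assay measuring rescue of mutant channel to the surface after 24 h compound exposure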
# DENV2 CPE rescue – inhibitors of DENV2 cytopathic effect, primary screen, cell-based, plate reader, single concentration; DENV2-infected cells, cytopathic effect rescue; CPE inhibition, % at 9.99 µM; hit rate 1.7% among 350,000; AID 651640, 2012; in the data active means CPE inhibition above about 20%, passing the limit was not always enough; inconclusive means no clear call, values can overlap the other calls; tested in BHK-21 cells;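 further: 0% = median of neutral control wells and 100% = median of positive control wells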
# * marks the source's active call; other numbers are inactive results; ? = inconclusive; · = not tested or not shown; ! = repeats disagree; [ ] = another dose, or the depositor's remark.
SMILES,miR-122 sensor,ERAP1 inh,INS-1E GSIS act,E-selectin induc,CFTR F508del cor,DENV2 CPE rescue
C[C@@H]1CCCCO[C@H](CN(C)Cc2ccc(C(F)(F)F)cc2)[C@@H](C)CN([C@H](C)CO)C(=O)c2cc(NC(=O)c3ccccc3)ccc2O1,-12[16.7 µM],2,7,0,2,12
CC(C)NC(=O)N(C)C[C@@H]1Oc2c(NC(=O)C3CCOCC3)cccc2C(=O)N([C@H](C)CO)C[C@@H]1C,-3[16.7 µM],-1,10,0,-4,1
Cc1ccc2nc(-c3ccc4c(c3)OCCO4)cn2c1,16,1,6,2,12*,-3
COCC(=O)Nc1ccc2c(c1)[C@@H]1C[C@H](CC(=O)NCc3ccccc3)O[C@@H](CO)[C@@H]1O2,-4,2,6,0,-2,-2
CO[C@@H]1CN(C)C(=O)c2cc(NS(=O)(=O)c3ccccc3F)ccc2OC[C@H](C)NC[C@@H]1C,-5[16.7 µM],-1,17,0,-1,-2
O=C(NCCC1CCCCN1S(=O)(=O)c1ccc(F)cc1)C(=O)NCc1cccnc1 (stereo not drawn),·,1,50*,·,0,-2
C[C@@H]1CN([C@@H](C)CO)C(=O)Cc2cc(NC(=O)Nc3ccc(C(F)(F)F)cc3)ccc2O[C@H]1CN(C)S(=O)(=O)c1cccs1,-3[16.7 µM],0,2,0,5,35*
C[C@@H]1CN([C@H](C)CO)C(=O)Cc2cc(NC(=O)Cc3ccccc3)ccc2O[C@@H]1CN(C)Cc1ccc(Cl)c(Cl)c1,2[16.7 µM],0,-35,1,4,88*
COc1ccc2c3c([nH]c2c1)[C@@H](CO)N(C(=O)Nc1ccc(F)cc1)CC31CN(C(=O)Cc2ccncc2)C1,·,2,-6,0,0,-7
C[C@@H]1CN([C@H](C)CO)C(=O)c2cc(C#Cc3cccnc3)cnc2O[C@@H]1CN(C)C(=O)CC1CC1,-6[16.7 µM],-3,40,0,0,0
CCC1(C2=CCCCC2)C(=O)NC(=S)N=C1N (stereo not drawn),-3,1,1,-1,8.7*,6
C[C@H](CO)N1C[C@H](C)[C@H](CN(C)CC2CCOCC2)Oc2cc(C#CC3CC3)ccc2S1(=O)=O,8[16.7 µM],1,-6,0,0,22*
CC(=O)c1ccc(C(=O)N2CCCC(C(=O)c3cc(F)ccc3F)C2)s1 (stereo not drawn),-10,-2,-11,·,0,7
C[C@@H]1CN([C@@H](C)CO)C(=O)c2cccc(NC(=O)Nc3ccc4c(c3)OCO4)c2O[C@H]1CN(C)Cc1ccc2c(c1)OCO2,41[16.7 µM],1,4,0,1,22*
O=C(C[C@@H]1CC[C@@H](NC(=O)Nc2ccc3c(c2)OCO3)[C@@H](CO)O1)NCc1ccc(F)cc1,·,-3,8,0,0,-6
CC(=O)Nc1ccc2c(c1)C(=O)N(C)C[C@@H](C)[C@@H](CN(C)C)O2,·,·,6,·,·,·
O=C(C[C@@H]1CC[C@H]2[C@@H](COC[C@H](O)CN2C(=O)c2ccccc2F)O1)N1CCN(c2ccccc2)CC1,-1[16.7 µM],-1,12,0,1,-7
COc1cc(S(=O)(=O)NCc2cccnc2)c(OC)cc1Br,108*,·,·,9,·,·
COc1ccc(S(=O)(=O)N(C)C[C@@H]2OCCCC[C@H](C)Oc3ccc(NS(=O)(=O)c4c(C)noc4C)cc3C(=O)N([C@H](C)CO)C[C@H]2C)cc1,-14[16.7 µM],-2,-15,0,0,96*
CCOC(=O)c1ccc(NC(=O)c2nc[nH]c2C(=O)N[C@H](C)CO)cc1,4,2,56*,-1,2,5
COCC#Cc1ccc([C@@H]2[C@H](CO)N3CCCCN(S(=O)(=O)c4ccc(OC)cc4)C[C@@H]23)cc1,-5[16.7 µM],-1,-25,0,-2,-10
Cc1cc(C)c(C)c(S(=O)(=O)NC2CCN(Cc3ccccc3)CC2)c1C,216*,-4,-20,1,3,3
CO[C@H]1CN(C)C(=O)c2cc(NC(=O)C3CC3)ccc2OC[C@@H](C)N(C(=O)c2cccnc2)C[C@@H]1C,·,1,-7,0,-1,4
COc1cccc(CN(C)C(=O)[C@@H](Cc2ccccc2)NC(=O)[C@H]2O[C@@H](n3ccc(=O)[nH]c3=O)[C@H](O)[C@@H]2O)c1,·,2,14,0,-2,22*
O=C(Cc1ccccc1)N[C@H]1CC[C@@H](CC(=O)N2CCOCC2)O[C@H]1CO,·,-1,16,0,0,?
SMILES,miR-122 sensor,ERAP1 inh,INS-1E GSIS act,E-selectin induc,CFTR F508del cor,DENV2 CPE rescue
COc1ccc(NC(=O)N(C)C[C@@H]2OCc3ccccc3-c3ccccc3C(=O)N([C@@H](C)CO)C[C@H]2C)cc1,·,-1,-2,0,2,1
COc1ccc(CCNS(=O)(=O)c2cccc(F)c2)cc1OC,15,·,·,·,·,·
CCC(C)Sc1cccc(-c2nc3ccc(C)cn3c2NC2CCCCC2)c1 (stereo not drawn),36,-2,12,0,1,60*!
O=C(C[C@H]1CC[C@H]2[C@@H](COC[C@H](O)CN2S(=O)(=O)c2cccc(Cl)c2)O1)N1CCOCC1,6[16.7 µM],0,0,1,1,21*
Cc1noc(C)c1S(=O)(=O)Nc1ccc2c(c1)C(=O)N([C@@H](C)CO)C[C@@H](C)[C@@H](CN(C)S(=O)(=O)c1cn(C)cn1)OCCCC[C@H](C)O2,-3[16.7 µM],-3,11,·,-1,-3
COc1cc2cnc(-c3cccnc3)cc2cc1OC,-4,1,62*,0,1,-5
Cc1ccc(-n2c(C)c(C)c3c(N)ncnc32)cc1,-3,-3,15,·,3,?
CC(C)(C)NS(=O)(=O)c1ccc(OCC(=O)Nc2ccc3c(c2)OCCO3)cc1,112*,·,·,·,·,·
COc1ccc(C(C)(NC(C)=O)c2nc(-c3cccc(F)c3)cs2)cc1 (stereo not drawn),0,-1,-5,0,-1,29*
Cc1cc(C(=O)Nc2cccc3c2O[C@H](CN(C)Cc2ccc(C(F)(F)F)cc2)[C@@H](C)CN([C@@H](C)CO)C3=O)n(C)n1,82[16.7 µM],5,-12,-13,-1,15
C[C@@H]1CN([C@H](C)CO)C(=O)Cc2cc(NC(=O)c3ccncc3)ccc2O[C@@H]1CN(C)S(C)(=O)=O,-7[16.7 µM],0,11,15,1,9
COc1ccc(-c2noc(CCC(=O)Nc3cccnc3)n2)cc1OC,1,·,66*,·,·,·
